From ChEMBL document CHEMBL1141538, “Carboxylic acid bioisosteres acylsulfonamides, acylsulfamides, and sulfonylureas as novel antagonists of the CXCR2 receptor” (Bioorg Med Chem Lett, 2008)

Assays:
[1] = target: T1, C-X-C chemokine receptor type 2 (Homo sapiens, UniProt P25025); test: Displacement of europium labeled-human IL8 from human cloned CXCR2 expressed in Sf9 membrane with Galphai3-beta-1-gamma-2 by DELFIA binding assay
T1 sequence (P25025 whole entry): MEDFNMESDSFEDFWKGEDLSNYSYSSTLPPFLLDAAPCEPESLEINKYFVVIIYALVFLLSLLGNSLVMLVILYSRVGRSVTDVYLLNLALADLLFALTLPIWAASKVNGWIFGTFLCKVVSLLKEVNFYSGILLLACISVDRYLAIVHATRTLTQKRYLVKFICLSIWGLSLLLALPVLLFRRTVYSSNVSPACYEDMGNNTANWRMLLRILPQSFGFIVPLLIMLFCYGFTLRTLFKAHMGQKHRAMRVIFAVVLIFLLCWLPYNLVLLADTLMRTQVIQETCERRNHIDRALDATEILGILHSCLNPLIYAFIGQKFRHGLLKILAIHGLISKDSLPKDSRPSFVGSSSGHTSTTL
Method in brief: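 Lysates (40 µg/mL) incubated in triplicate with 2 nM Eu-IL-8 and compound, 90 min at room temperature. Filtered and washed, enhancement solution added, time-resolved fluorescence read at 340/612 nm with 400 µs delay. Background defined with 200 nM unlabeled human IL-8. IC50 by four-parameter logistic fit.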

[2] = target: T1, C-X-C chemokine receptor type 2; test: Antagonist activity at human cloned CXCR2 by calcium flux FLIPR assay; type: functional
Method in brief: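 Chem-1 cells carrying cloned human CXCR2 coupled to Gi/o, seeded at 5 × 10⁵ cells/mL and left to adhere overnight in DMEM without G-418. Loaded with half-strength Calcium 3 dye in HBSS/20 mM Hepes pH 7.4/2.5 mM probenecid, with compound in triplicate, 30 min at 37 °C then 30 min at room temperature. Stimulated with human IL-8 (4 nM solution added). Fluorescence 485/525 read every 2 s. IC50 from a four-parameter logistic fit.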

[3] = Clearance in iv dosed rat; type: ADME, organism-based; details: in vivo
Cytochrome P450 2D6 = Cytochrome P450 2D6 (Homo sapiens, UniProt P10635); test: Inhibition of CYP2D6; type: ADME
[4] = Half life in iv dosed rat; type: ADME, organism-based; details: in vivo
Rattus norvegicus [5] = test: Reduction of hyperoxia-induced neutrophil accumulation in newborn rat at 10 mg/kg, ip after 7 days; type: functional; design: scale not given: the % may be the effect or the level left; details: route intraperitoneal
Rattus norvegicus [6] = test: Reduction of hyperoxia-induced neutrophil accumulation in newborn rat at 10 mg/kg, ip after 7 days; design: scale not given: the % may be the effect or the level left; details: route intraperitoneal
Cytochrome P450 1A2 = target: T2, Cytochrome P450 1A2 (Homo sapiens, UniProt P05177); test: Inhibition of CYP1A2; type: ADME
T2 sequence (P05177 whole entry): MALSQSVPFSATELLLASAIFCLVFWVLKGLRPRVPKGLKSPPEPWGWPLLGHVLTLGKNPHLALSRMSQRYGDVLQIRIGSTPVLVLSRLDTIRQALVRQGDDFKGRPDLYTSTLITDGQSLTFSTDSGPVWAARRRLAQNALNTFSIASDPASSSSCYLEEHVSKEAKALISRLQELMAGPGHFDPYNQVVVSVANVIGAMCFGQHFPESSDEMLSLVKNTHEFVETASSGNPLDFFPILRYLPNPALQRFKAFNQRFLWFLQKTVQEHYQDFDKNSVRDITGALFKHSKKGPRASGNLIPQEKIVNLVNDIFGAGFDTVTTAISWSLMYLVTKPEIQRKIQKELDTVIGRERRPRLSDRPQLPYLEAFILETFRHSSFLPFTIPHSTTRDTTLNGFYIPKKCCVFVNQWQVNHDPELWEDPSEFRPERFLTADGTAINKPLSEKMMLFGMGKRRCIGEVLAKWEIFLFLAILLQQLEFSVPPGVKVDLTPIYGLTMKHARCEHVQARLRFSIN

Cytochrome P450 2C9 = Cytochrome P450 2C9 (Homo sapiens, UniProt P11712); test: Inhibition of CYP2C9; type: ADME
[7] = Stability in human liver microsomes after 10 mins; type: ADME, Microsome; details: read-out: Stability
Cytochrome P450 2C19 = Cytochrome P450 2C19 (Homo sapiens, UniProt P33261); test: Inhibition of CYP2C19; type: ADME
[8] = Plasma protein binding in rat; type: ADME, cell-free; details: read-out: PPB
[9] = Stability in rat liver microsomes after 10 mins; type: ADME, Microsome; details: read-out: Stability
[10] = Oral bioavailability in rat; type: ADME, organism-based; details: in vivo
Cytochrome P450 3A4 = Cytochrome P450 3A4 (Homo sapiens, UniProt P08684); test: Inhibition of CYP3A4; type: ADME
Sequence of Cytochrome P450 3A4 (P08684 whole entry): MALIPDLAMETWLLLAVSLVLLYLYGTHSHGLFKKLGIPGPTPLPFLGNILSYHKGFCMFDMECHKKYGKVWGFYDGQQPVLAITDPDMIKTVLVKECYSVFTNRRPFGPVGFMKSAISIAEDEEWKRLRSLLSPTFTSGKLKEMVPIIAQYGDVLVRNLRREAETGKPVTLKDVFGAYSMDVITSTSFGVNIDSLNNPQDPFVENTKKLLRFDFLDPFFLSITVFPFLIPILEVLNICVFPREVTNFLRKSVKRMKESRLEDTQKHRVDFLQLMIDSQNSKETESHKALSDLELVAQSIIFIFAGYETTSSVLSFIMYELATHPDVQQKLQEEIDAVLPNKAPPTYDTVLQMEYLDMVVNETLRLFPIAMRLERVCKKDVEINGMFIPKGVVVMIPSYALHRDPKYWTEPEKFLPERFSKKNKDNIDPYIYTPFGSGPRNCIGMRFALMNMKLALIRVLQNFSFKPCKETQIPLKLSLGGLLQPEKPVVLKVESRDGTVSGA

Sequence of Cytochrome P450 2C19 (P33261 whole entry): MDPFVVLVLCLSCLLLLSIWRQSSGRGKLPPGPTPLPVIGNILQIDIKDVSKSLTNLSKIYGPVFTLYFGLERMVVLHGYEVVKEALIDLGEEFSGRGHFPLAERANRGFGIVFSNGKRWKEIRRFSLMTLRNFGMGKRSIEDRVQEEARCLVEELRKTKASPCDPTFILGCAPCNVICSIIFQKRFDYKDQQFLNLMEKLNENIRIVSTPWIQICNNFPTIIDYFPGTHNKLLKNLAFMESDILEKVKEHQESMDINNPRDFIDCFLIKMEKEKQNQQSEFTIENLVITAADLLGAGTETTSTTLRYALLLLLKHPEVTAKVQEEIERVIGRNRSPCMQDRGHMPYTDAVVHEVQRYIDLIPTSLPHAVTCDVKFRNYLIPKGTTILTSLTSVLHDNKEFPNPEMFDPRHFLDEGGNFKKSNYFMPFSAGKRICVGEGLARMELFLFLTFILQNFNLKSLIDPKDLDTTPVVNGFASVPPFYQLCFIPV
Sequence of Cytochrome P450 2D6 (P10635 whole entry): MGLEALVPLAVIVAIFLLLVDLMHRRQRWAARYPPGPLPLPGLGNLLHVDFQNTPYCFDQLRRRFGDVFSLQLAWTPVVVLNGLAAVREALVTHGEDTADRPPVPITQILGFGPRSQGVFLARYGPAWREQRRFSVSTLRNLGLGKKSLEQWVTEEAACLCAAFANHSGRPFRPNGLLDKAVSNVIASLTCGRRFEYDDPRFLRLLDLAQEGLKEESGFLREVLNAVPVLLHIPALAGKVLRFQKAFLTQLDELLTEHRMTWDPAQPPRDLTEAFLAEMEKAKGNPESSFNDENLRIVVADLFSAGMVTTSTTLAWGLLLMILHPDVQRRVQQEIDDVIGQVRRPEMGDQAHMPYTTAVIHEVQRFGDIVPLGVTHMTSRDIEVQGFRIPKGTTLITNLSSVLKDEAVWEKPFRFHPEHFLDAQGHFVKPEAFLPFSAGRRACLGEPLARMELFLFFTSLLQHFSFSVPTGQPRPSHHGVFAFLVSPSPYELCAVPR
Sequence of Cytochrome P450 2C9 (P11712 whole entry): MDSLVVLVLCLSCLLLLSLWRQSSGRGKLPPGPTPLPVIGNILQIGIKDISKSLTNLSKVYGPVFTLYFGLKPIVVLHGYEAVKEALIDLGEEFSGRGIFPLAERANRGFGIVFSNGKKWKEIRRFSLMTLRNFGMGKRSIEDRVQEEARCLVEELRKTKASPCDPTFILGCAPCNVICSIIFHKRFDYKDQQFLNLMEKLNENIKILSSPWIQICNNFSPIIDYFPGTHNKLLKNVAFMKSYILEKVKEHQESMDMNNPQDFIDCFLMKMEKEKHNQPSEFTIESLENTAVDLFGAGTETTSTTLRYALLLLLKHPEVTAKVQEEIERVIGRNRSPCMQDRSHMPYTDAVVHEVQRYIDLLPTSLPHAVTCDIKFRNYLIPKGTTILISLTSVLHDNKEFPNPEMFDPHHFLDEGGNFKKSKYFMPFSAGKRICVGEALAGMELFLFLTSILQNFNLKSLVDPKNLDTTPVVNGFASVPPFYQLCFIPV

Structure (SMILES)	IC50 [1]	further results
N#Cc1ccc2[nH]c(-c3ccc(F)cc3)c(CCCC(=O)NS(=O)(=O)N3CCOCC3)c2c1	150 nM	
COc1cc2[nH]c(-c3ccc(F)cc3)c(CCCC(=O)NS(=O)(=O)N(C)C)c2cc1C#N	57 nM	
Cc1cc2[nH]c(-c3ccc(F)cc3)c(CCCC(=O)NS(=O)(=O)N(C)C)c2cc1C#N	24 nM	
CS(=O)(=O)NC(=O)NCCc1c(-c2ccc(F)cc2)[nH]c2ccc(C#N)cc12	640 nM	
O=C(NCCc1c(-c2ccc(F)cc2)[nH]c2ccc(Br)cc12)NS(=O)(=O)c1ccccc1	120 nM	IC50 [2]: 4 nM
N#Cc1ccc2[nH]c(-c3ccc(F)cc3)c(CCNC(=O)NS(=O)(=O)c3ccc(F)cc3)c2c1	520 nM	
N#Cc1ccc2[nH]c(-c3ccc(F)cc3)c(CCNC(=O)NS(=O)(=O)c3ccccc3)c2c1	140 nM	
CC(C)S(=O)(=O)NC(=O)CCCc1c(-c2ccc(F)cc2)[nH]c2ccc(C#N)cc12	220 nM	
CS(=O)(=O)NC(=O)CCCc1c(-c2ccc(F)cc2)[nH]c2ccc(Br)cc12	170 nM	
CCS(=O)(=O)NC(=O)CCCc1c(-c2ccc(F)cc2)[nH]c2ccc(C#N)cc12	64 nM	
N#Cc1ccc2[nH]c(-c3ccc(F)cc3)c(CCCC(=O)NS(=O)(=O)c3ccccc3)c2c1	260 nM	
N#Cc1ccc2[nH]c(-c3ccc(F)cc3)c(CCCC(=O)NS(=O)(=O)C(F)(F)F)c2c1	87 nM	IC50 [2]: 70 nM
CNS(=O)(=O)NC(=O)CCCc1c(-c2ccc(F)cc2)[nH]c2ccc(C#N)cc12	120 nM	IC50 [2]: 14 nM
N#Cc1ccc2[nH]c(-c3ccc(F)cc3)c(CCCC(=O)NS(N)(=O)=O)c2c1	66 nM	
CCCCNS(=O)(=O)NC(=O)CCCc1c(-c2ccc(F)cc2)[nH]c2ccc(C#N)cc12	1100 nM	
CN(C(=O)CCCc1c(-c2ccc(F)cc2)[nH]c2ccc(C#N)cc12)S(C)(=O)=O	> 2000 nM	
CCCS(=O)(=O)NC(=O)CCCc1c(-c2ccc(F)cc2)[nH]c2ccc(C#N)cc12	1300 nM	
COCCNS(=O)(=O)NC(=O)CCCc1c(-c2ccc(F)cc2)[nH]c2ccc(C#N)cc12	260 nM	
Cc1cc2[nH]c(-c3ccc(F)cc3)c(CCCC(=O)NS(C)(=O)=O)c2cc1C#N	19 nM	
CN(C)S(=O)(=O)NC(=O)CCCc1c(-c2ccc(F)cc2)[nH]c2ccc(C#N)cc12	50 nM	clearance [3]: 3.8 mL/min/kg; IC50 (Cytochrome P450 2D6): > 5 µM; half-life [4]: 162 min; Activity (Rattus norvegicus [5]): 50%; Activity (Rattus norvegicus [6]): 50%; IC50 (Cytochrome P450 1A2): > 5 µM; IC50 (Cytochrome P450 2C9): 1320 nM; IC50 [2]: 5 nM; remaining at 10 min [7]: 76.8%; IC50 (Cytochrome P450 2C19): > 5 µM; fraction unbound [8]: < 0.01; remaining at 10 min [9]: 100%; bioavailability [10]: 107%; IC50 (Cytochrome P450 3A4): > 5 µM
CCN(CC)S(=O)(=O)NC(=O)CCCc1c(-c2ccc(F)cc2)[nH]c2ccc(C#N)cc12	1100 nM	
N#Cc1ccc2[nH]c(-c3ccc(F)cc3)c(CCCC(=O)NS(=O)(=O)Cc3ccccc3)c2c1	1400 nM	
COc1cc2[nH]c(-c3ccc(F)cc3)c(CCCC(=O)NS(C)(=O)=O)c2cc1C#N	160 nM	
N#Cc1ccc2[nH]c(-c3ccc(F)cc3)c(CCCC(=O)NS(=O)(=O)Nc3ccccc3)c2c1	880 nM	
CS(=O)(=O)NC(=O)NCCc1c(-c2ccc(F)cc2)[nH]c2ccc(Br)cc12	250 nM	IC50 [2]: 90 nM
N#Cc1ccc2[nH]c(-c3ccc(F)cc3)c(CCNC(=O)NS(=O)(=O)c3ccccc3Cl)c2c1	400 nM	
CS(=O)(=O)NC(=O)CCCc1c(-c2ccc(F)cc2)[nH]c2ccc(C#N)cc12	72 nM	IC50 [2]: 32 nM
